The entries come from a sample that favours hits as a whole.
HUVEC prolif 384 = blocks proliferation of human endothelial cells. HUVEC proliferation, CellTiter-Glo luminescence, 72 h; stronger effect = lower value. AID 648. 86,000 compounds, 1.1% hits. viability, % at 10 µM (by protocol);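 active means viability at or below 30%; inactive means viability above 30%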;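 further: 100% = median luminescence of DMSO-only cell control wells on each plate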
bCat KO growth = beta-catenin-lacking colon tumor cell growth suppression | 140,000 compounds, 1.5% hits | viability, % at 10 µM | HCT116 beta-catenin knockout viability, CellTiter-Glo, 60 h; stronger effect = lower value;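 active means viability at or under a set limit, the compound median less 4 SD, cut at about 6% in these data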;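 further: 0% = Hyamine 1622 control at 20 µM and 100% = untreated cell control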
H69AR growth 86K = growth inhibitors of human H69AR lung tumor cells; H69AR lung tumor viability, ATP luminescence, 72 h; stronger effect = lower value; viability, % at 10 µM; 85,000 compounds, 6% hits; AID 598;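 active means viability at or below 40%; inactive means viability above 40%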;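 further: multidrug resistant small cell line overexpressing MRP-1 efflux transporter; 100% = mean luminescence of untreated control wells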
Calb biofilm kill = kills Candida albicans biofilms. AID 834. C. albicans biofilm + clotrimazole, Alamar Blue. inhibition, % at 6 µM. 85,000 compounds, 0.14% hits;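 active means inhibition above 20%; inactive means inhibition below 20%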;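 further: preformed 24 hr biofilms exposed to compound for 48 hr; 0% = biofilm without compound and 100% = blank killed by clotrimazole plus chlorhexidine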
Fibroblast inh = blocks proliferation of human lung fibroblasts | viability, % at 10 µM | 85,000 compounds, 1.1% hits | LL 47 human lung fibroblast viability, ATP luminescence; stronger effect = lower value;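 active means viability at or below 50% in the single dose screen; inactive means viability above 50%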;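 further: compound exposure lasted 72 h before the ATP readout; 100% = median luminescence of untreated cell-only wells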
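material = human LL 47 lung fibroblast cells | dosing = compounds added from tenfold dosing solution, 0.1% DMSO final | timing = overnight cell rest, 72 h compound treatment at 37 °C | measured by = CellTiter-Glo luminescence measuring cellular ATP | evaluation = % viability versus median cells-only luminescence | control set = cell-only wells, no compound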
HCT116 PTEN-null = growth suppressors of cells with PTEN tumor suppressor deletion; HCT116 PTEN-null viability, CellTiter-Glo, 60 h; stronger effect = lower value; viability, % at 10 µM; 140,000 compounds, 1.2% hits;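 active means viability at or below a set limit, 4 SD under the median of all tested compounds, cut at about 3.7% in these data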;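 further: PTEN knockout HCT116 line with beta catenin targeted HCT116 as companion control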
* = called active by the depositor; nt = no result given.

SMILES	HUVEC prolif 384	bCat KO growth	H69AR growth 86K	Calb biofilm kill	Fibroblast inh	HCT116 PTEN-null
C/C(=N\NC(=O)c1ccc(Br)cc1)C1C(=O)c2ccccc2C1=O	nt	65	nt	nt	nt	54
C[C@@H]1NC(=O)[C@H](CCC(=O)O)NC(=O)c2cc([N+](=O)[O-])cc(F)c2NCCC[C@@H](C(N)=O)NC1=O	nt	98	nt	nt	nt	95
O=C(OCC(=O)N1CCc2ccccc21)C1=COCCO1	94	91	28*	5	99	106
O=C(NC(NC(=S)Nc1ccc(Cl)cc1Cl)C(Cl)(Cl)Cl)c1cccc([N+](=O)[O-])c1 (stereo not given)	nt	4.1*	nt	nt	nt	3.3*
CCOc1ccc(-c2nnc3sc(-c4ccccc4OC)nn23)cc1	107	nt	94	-4	100	nt
CCc1nnc(NC(=O)CSc2nccn2-c2cc(C)cc(C)c2)s1	78	74	22*	9	99	81
O=C(CSc1nnc(-c2ccccc2Cl)o1)Oc1ccc(Br)cc1	93	0.9*	99	3	110	0.7*
O=S(=O)(c1ccc2ccccc2c1)N1CCN(C(=S)Nc2ccc(F)c(Cl)c2)CC1	nt	85	nt	nt	nt	87
COCCCNc1c2c3c(cccc3[nH]c1=O)C(=O)c1ccccc1-2	46	39	18*	11	64	30
CCOC(=O)C1=NNC2(c3ccc(C)cc3)C(=O)N(c3ccc(Cl)cc3)C(=O)C12 (stereo not given)	nt	95	nt	nt	nt	99
COc1ccc(-n2nnnc2-c2cccc(OC)c2)cc1	49	19	26*	-1	58	19
CCOc1ccc(C2=Nn3c(nnc3-c3ccc(OC)cc3)SC2)cc1	49	22	14*	7	49*	20
CC(O)CN=c1cc(-c2ccccc2)oc2ccc(Cl)cc12 (stereo not given)	78	5.7*	29*	6	69	5
COc1ccc(S(=O)(=O)Cc2ccccc2)cc1N	91	91	37*	7	95	93
CCOC(=O)N1CCN(C(=O)c2ccc3c(=O)n(Cc4ccccc4OC)c(=S)[nH]c3c2)CC1	89	93	34*	-3	89	85
COc1ccc(N2C3=C(CC4=C2CCCC4=O)C(=O)CCC3)cc1	89	95	89	4	105	83
Cc1ccc(CNc2nc3ccccc3n3nnnc23)cc1	89	96	30*	8	100	87
CCC(=O)NCc1cc(-c2nn(C)c(=O)c3ccccc23)ccc1C	91	91	67	4	101	93
COc1cc(CNc2ccccc2SC)ccc1O	88	75	27*	5	nt	95
O=C(O)c1ccc(NC(=S)NC(NC(=O)c2ccco2)C(Cl)(Cl)Cl)cc1 (stereo not given)	80	96	95	3	86	98
O=C(CSc1nc2c(c(=O)n1-c1ccc(Br)cc1)SCC2)NCc1ccco1	85	79	77	7	101	81
O=C(CSc1nnc(COc2cccc3cccnc23)o1)N1CCc2ccccc21	97	22	51	3	94	35
O=C(NC(=S)N(Cc1ccccc1)c1ccccn1)C1CC1	nt	89	nt	nt	nt	95
Oc1ccc(COCc2ccccc2)c2cccnc12	49	3.9*	1.6*	0	14*	2.3*
CCC(=O)Nc1ccc(/C(C)=N/NC(=O)c2c(-c3ccccc3Cl)noc2C)cc1	nt	103	nt	nt	nt	111
SMILES	HUVEC prolif 384	bCat KO growth	H69AR growth 86K	Calb biofilm kill	Fibroblast inh	HCT116 PTEN-null
CCCCC(=O)Nc1ccc(C)c(O)c1	nt	96	nt	nt	nt	85
O=C(Nc1nc2ccccc2n1CCN1CCOCC1)c1cn(-c2ccccc2)nc1-c1ccccc1	63	17	19*	4	53	10
CCCn1c(N2CCN(CC(=O)NCc3cccs3)CC2)nc2ccccc21	102	93	38*	10	99	83
Cc1cccc(C(=O)CC(=O)c2cc(Cl)ccc2O)c1	3.3*	10	18*	3	31*	10
Cn1ncc2c(NNC(=O)c3ccc(Cl)cc3Cl)ncnc21	nt	81	nt	nt	nt	86
Oc1c(C=Nc2cccc3cccnc23)sc2ccccc12	4.2*	3.0*	17*	6	42*	3.8*
Cc1cccc2c1N(CCCOc1ccccc1)C(=O)C2=O	87	81	72	9	94	82
CCOC(=O)c1sc(NC(=O)Nc2ccc(Cl)cc2)cc1C	nt	5.2*	nt	nt	nt	5
Cc1c([N+](=O)[O-])c([N+](=O)[O-])nn1CC(=O)N1CCCCC1	nt	92	nt	nt	nt	83
Cc1ccc(NC2=C(NC(=O)c3ccccc3)C(=O)c3ccccc3C2=O)cc1Cl	nt	5.7*	nt	nt	nt	5
O=C(CCSc1ccc(Cl)cc1)N1CCCCCC1	nt	101	nt	nt	nt	99
Cc1cccc(-n2nc3c([n+]2[O-])CCc2nonc2-3)c1C	nt	91	nt	nt	nt	104
CO/N=C(/CNC(=O)c1ccc(F)cc1)c1ccc(Cl)cc1	nt	91	nt	nt	nt	94
CC(=O)c1cnc2ncnn2c1C	nt	91	nt	nt	nt	96
O=C(N/N=C/c1ccccn1)c1ccc(Br)cc1	nt	3.6*	nt	nt	nt	3.6*
CCOc1cc(-c2cc(-c3ccc(N)cc3)nc(N)c2C#N)ccc1O	66	39	3.6*	2	95	43
COc1cccc(-c2ccc(SCC(=O)N3CCc4ccccc43)nn2)c1	nt	88	nt	nt	nt	90
Cc1ccc2nsnc2c1S(=O)(=O)N(Cc1cc2cccc(C)c2[nH]c1=O)CC1CCCO1 (stereo not given)	60	60	10*	3	90	57
CCSc1nc2ccccc2n1CC(N)=O	94	96	84	8	101	90
c1ccc(N(c2ccccc2)c2nc(N3CCOCC3)nc(N3CCOCC3)n2)cc1	84	nt	52	7	93	nt
COc1ccc(NC(=O)Cn2nnc(-c3ccccc3NS(=O)(=O)c3ccc(OC)cc3)n2)cc1	nt	10	nt	nt	nt	11
Cc1ccc(N2C(=O)CC2(C#N)c2ccc(OCc3ccccc3)cc2)cc1 (stereo not given)	nt	80	nt	nt	nt	72
Cc1ccccc1/C=C1\CCCc2ccccc2C1=O	92	65	84	7	86	77
Oc1ccc(CN2CCCCC2)c2cccnc12	63	2.3*	0.7*	3	3.1*	1.2*
Cc1nn(C(=O)c2ccc3c(c2)OCO3)c(N)c1-c1ccccc1	103	87	91	8	102	96
CCN(CC)S(=O)(=O)c1cccc(C(=O)N[C@H](C(=O)Nc2nc3ccc(F)cc3s2)C(C)C)c1	nt	44	nt	nt	nt	29
Cc1ccc(C)c(NC(=S)c2ccc3ccccc3n2)c1	nt	78	nt	nt	nt	79
COc1cccc(/C=N/NC(=O)c2cc3c(OC)cccc3[nH]2)c1O	nt	6.0*	nt	nt	nt	2.6*
CCN(CC)S(=O)(=O)c1ccc2oc(C(=O)NC(C)C)c(C)c2c1	97	82	29*	2	100	78
Cc1ccc(C)c(NC(=O)Cn2nc(C(F)(F)F)cc2C2CC2)c1	nt	5.3*	nt	nt	nt	10

Screening data from PubChem.
